Here are results for six compounds from ChEMBL document CHEMBL3112444, “Synthesis and anticancer activity of focused compound libraries from the natural product lead, oroidin” (2014).

Test [1] is described as follows: Cytotoxicity against human U87 cells assessed as growth inhibition after 72 hrs by MTT assay. It is filed as functional, U-87MG ATCC. The conditions noted are these: U-87 MG. The essentials:
(§1)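 Cells in logarithmic growth kept in DMEM with 10% FBS, 10 mM sodium bicarbonate, penicillin 100 IU/mL, glutamine 4 mM, at 37 °C under 5% CO2. Plated in duplicate at 2500–4000 cells/well. Compound (30 mM DMSO stock) added 24 h after plating. MTT read at 540 nm after 72 h exposure.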
Background: Formazan colour is commonly taken as a measure of viable cells.

Test [2] is described as follows: Cytotoxicity against mouse SMA cells assessed as growth inhibition after 72 hrs by MTT assay. It is filed as functional. The procedure, abridged:
as §1

Test [3] can be described thus: Cytotoxicity against human SJ-G2 cells assessed as growth inhibition after 72 hrs by MTT assay. Conditions: SJ-G2, 72 h. It is filed as functional. The essentials:
as §1

Test [4] is described as follows: Cytotoxicity against human MIA cells assessed as growth inhibition after 72 hrs by MTT assay. It is filed as functional. The essentials: as §1
The nature of test [5]: Cytotoxicity against human BE(2)-C cells assessed as growth inhibition after 72 hrs by MTT assay. The class given is functional. The procedure, abridged:
as §1

Test [6] concerns DU-145. Nature of the test: Cytotoxicity against human DU145 cells assessed as growth inhibition after 72 hrs by MTT assay. It is filed as functional. Conditions: DU-145, 72 h. The essentials: as §1
The nature of test [7]: Cytotoxicity against human H460 cells assessed as growth inhibition after 72 hrs by MTT assay. It is filed as functional. Conditions: NCI-H460, 72 h. The procedure, abridged: as §1
Test [8] has as its system A-431. Nature of the test: Cytotoxicity against human A431 cells assessed as growth inhibition after 72 hrs by MTT assay. It is filed as functional. Conditions: A-431, 72 h. The procedure, abridged:
as §1

The subject of test [9] is A2780. Nature of the test: Cytotoxicity against human A2780 cells assessed as growth inhibition after 72 hrs by MTT assay. The class given is functional. The conditions noted are these: A2780, 72 h. The essentials:
as §1

Test [10] concerns MCF7. Nature of the test: Cytotoxicity against human MCF7 cells assessed as growth inhibition after 72 hrs by MTT assay. The class given is functional. Conditions: MCF7, 72 h. The essentials: as §1
The subject of test [11] is SW480. Nature of the test: Cytotoxicity against human SW480 cells assessed as growth inhibition after 72 hrs by MTT assay. It is filed as functional. Conditions: SW480, 72 h. The procedure, abridged:
as §1

Test [12] concerns HT-29. Nature of the test: Cytotoxicity against human HT-29 cells assessed as growth inhibition after 72 hrs by MTT assay. The class given is functional. The conditions noted are these: HT-29, 72 h. The procedure, abridged: as §1
Test [13] in a line: Cytotoxicity against human U87 cells assessed as growth inhibition at 25 uM after 72 hrs by MTT assay relative to control. Conditions: U-87 MG, read-out: GI. The class given is functional, U-87MG ATCC. The essentials: as §1
Test [14] can be described thus: Cytotoxicity against mouse SMA cells assessed as growth inhibition at 25 uM after 72 hrs by MTT assay relative to control. It is filed as functional. The conditions noted are these: read-out: GI. The procedure, abridged:
as §1

Test [15] in a line: Cytotoxicity against human MIA cells assessed as growth inhibition at 25 uM after 72 hrs by MTT assay relative to control. The class given is functional. The conditions noted are these: read-out: GI. The procedure, abridged:
as §1

Test [16] in a line: Cytotoxicity against human SJ-G2 cells assessed as growth inhibition at 25 uM after 72 hrs by MTT assay relative to control. Conditions: SJ-G2, 72 h, read-out: GI. The class given is functional. The essentials: as §1
Test [17] can be described thus: Cytotoxicity against human BE(2)-C cells assessed as growth inhibition at 25 uM after 72 hrs by MTT assay relative to control. The conditions noted are these: read-out: GI. The class given is functional. The essentials: as §1
Test [18] deals with DU-145. Kind of test: Cytotoxicity against human DU145 cells assessed as growth inhibition at 25 uM after 72 hrs by MTT assay relative to control. It is filed as functional. Conditions: DU-145, 72 h, read-out: GI. The procedure, abridged: as §1
For test [19], the system named is A-431. Nature of the test: Cytotoxicity against human A431 cells assessed as growth inhibition at 25 uM after 72 hrs by MTT assay relative to control. It is filed as functional. The conditions noted are these: A-431, 72 h, read-out: GI. The essentials:
as §1

Test [20] in a line: Cytotoxicity against human H460 cells assessed as growth inhibition at 25 uM after 72 hrs by MTT assay relative to control. It is filed as functional. Conditions: NCI-H460, 72 h, read-out: GI. The procedure, abridged:
as §1

Test [21] relates to A2780. Nature of the test: Cytotoxicity against human A2780 cells assessed as growth inhibition at 25 uM after 72 hrs by MTT assay relative to control. It is filed as functional. Conditions: A2780, 72 h, read-out: GI. The procedure, abridged: as §1
The test system of test [22] is MCF7. Nature of the test: Cytotoxicity against human MCF7 cells assessed as growth inhibition at 25 uM after 72 hrs by MTT assay relative to control. It is filed as functional. The conditions noted are these: MCF7, 72 h, read-out: GI. The procedure, abridged: as §1
The test system of test [23] is SW480. Nature of the test: Cytotoxicity against human SW480 cells assessed as growth inhibition at 25 uM after 72 hrs by MTT assay relative to control. It is filed as functional. The conditions noted are these: SW480, 72 h, read-out: GI. The procedure, abridged:
as §1

Test [24] concerns HT-29. Nature of the test: Cytotoxicity against human HT-29 cells assessed as growth inhibition at 25 uM after 72 hrs by MTT assay relative to control. The class given is functional. Conditions: HT-29, 72 h, read-out: GI. The essentials: as §1

What is called GI50 is the concentration that inhibits growth by half. In the case of `O=C(NCC(c1ccccc1)c1ccccc1)c1cc(Br)c(Br)[nH]1`, the GI50 in [1] came out at 36 µM; in test [2], 11 µM; in [3], 27 µM; in test [4], 18 µM; in test [5], 16 µM; with DU-145 [6], 21 µM. For the same compound, the GI50 is 18 µM in test [7]; 19 µM in the test with A-431 [8]; 13 µM in the test with A2780 [9]; 10 µM with MCF7 [10]; 34 µM with SW480 [11]; 16 µM in the test with HT-29 [12]. Moreover, the inhibition of growth at 25 µM in [13] is 48%; in [14], 80%; in test [15] it was 69%; in test [16] it was 56%; in test [17], over 100%; with DU-145 [18] it was 56%. In addition, the inhibition of growth at 25 µM is 56% in the test on A-431 [19]; 67% in test [20]; 94% in the test with A2780 [21]; over 100% with MCF7 [22]; 33% in the test on SW480 [23]; 82% in the test with HT-29 [24].
Consider `O=C(NCc1ccc(Cl)cc1)c1cc(Br)c(Br)[nH]1`, for which the GI50 in test [1] was determined as 34 µM; in [2], 16 µM; in [3] it was 28 µM; in test [4], 22 µM; in test [5] it was 32 µM; in the test on DU-145 [6], 27 µM. The GI50 in test [7] turned out to be 28 µM; with A-431 [8] it was 24 µM; in the test on A2780 [9], 13 µM; with MCF7 [10] it was 14 µM; in the test on SW480 [11], 36 µM; in the test on HT-29 [12], 13 µM. Moreover, the inhibition of growth at 25 µM stood at 30% in test [13]; 79% in test [14]; 63% in [15]; 42% in [16]; 24% in [17]; 40% in the test on DU-145 [18]. For the same compound, the inhibition of growth at 25 µM in the test on A-431 [19] is 37%; in [20], 57%; with A2780 [21], 86%; in the test with MCF7 [22] it was over 100%; in the test on SW480 [23], 11%; in the test with HT-29 [24], 95%.
For `O=C(NCc1ccc(Cl)c(Cl)c1)c1cc(Br)c(Br)[nH]1`, the GI50 was 27 µM in [1]; 17 µM in test [2]; 18 µM in test [3]; 17 µM in [4]; 24 µM in [5]; 20 µM in the test on DU-145 [6]. Moreover, the GI50 in [7] was determined as 19 µM; with A-431 [8], 20 µM; in the test on A2780 [9] it was 15 µM; in the test on MCF7 [10], 12 µM; in the test with SW480 [11], 33 µM; in the test with HT-29 [12] it was 17 µM. The inhibition of growth at 25 µM in test [13] stood at 55%; in test [14], 84%; in [15] it was 77%; in test [16] it was 70%; in test [17] it was 44%; with DU-145 [18] it was 66%. For the same compound, the inhibition of growth at 25 µM in the test on A-431 [19] is 57%; in [20], 66%; with A2780 [21], 90%; in the test with MCF7 [22], over 100%; with SW480 [23] it was 22%; in the test on HT-29 [24], 77%.
Regarding `O=C(NCCc1ccc(O)cc1)c1cc(Br)c(Br)[nH]1`, the GI50 in test [1] is over 50 µM; in [2], 23 µM; in test [3], 30 µM; in [4], 43 µM; in [5], 16 µM; with DU-145 [6], over 50 µM. Besides, the GI50 in test [7] is 39 µM; in the test with A-431 [8], 20 µM; in the test with A2780 [9], 11 µM; in the test with MCF7 [10] it was 12 µM; with SW480 [11], over 50 µM; in the test on HT-29 [12] it was 28 µM. The inhibition of growth at 25 µM was under 0% in test [13]; 46% in test [14]; 20% in test [15]; 44% in test [16]; 101% in test [17]; 3% with DU-145 [18]. The inhibition of growth at 25 µM is 68% in the test on A-431 [19]; 11% in test [20]; 90% in the test with A2780 [21]; 81% in the test on MCF7 [22]; under 0% with SW480 [23]; 48% with HT-29 [24].
On to `O=C(NCc1ccccc1)c1cc(Br)c(Br)[nH]1`, for which the GI50 in test [1] is over 50 µM; in [2], 25 µM; in test [3], 11 µM; in test [4], over 50 µM; in test [5] it was 4.8 µM; with DU-145 [6] it was 33 µM. For the same compound, the GI50 in test [7] was 35 µM; with A-431 [8], 22 µM; with A2780 [9], 14 µM; in the test with MCF7 [10] it was 11 µM; in the test with SW480 [11], over 50 µM; in the test on HT-29 [12], 4.6 µM. Besides, the inhibition of growth at 25 µM in test [13] was 31%; in test [14], 61%; in test [15], 33%; in test [16], 95%; in test [17], over 100%; in the test on DU-145 [18], 52%. Moreover, the inhibition of growth at 25 µM in the test with A-431 [19] was 56%; in [20] it was 43%; in the test on A2780 [21] it was 84%; with MCF7 [22] it was over 100%; in the test on SW480 [23], 33%; in the test on HT-29 [24], over 100%.
As for `Nc1ncc(/C=C/CNC(=O)c2cc(Br)c(Br)[nH]2)[nH]1` [OROIDIN], the GI50 (in test [1]; in [2]; in [3]; in test [4]; in test [5]; in the test on DU-145 [6]) was over 50 µM throughout. Further, the GI50 in test [7] was over 50 µM; in the test with A-431 [8] it was over 50 µM; with A2780 [9], 24 µM; in the test with MCF7 [10], 42 µM; in the test with SW480 [11], over 50 µM; with HT-29 [12] it was over 50 µM. Moreover, the inhibition of growth at 25 µM is 3% in test [13]; 15% in test [14]; 21% in test [15]; under 0% in test [16]; 6% in [17]; 23% in the test on DU-145 [18]. For the same compound, the inhibition of growth at 25 µM came to 6% in the test with A-431 [19]; 7% in test [20]; 51% in the test on A2780 [21]; 27% with MCF7 [22]; 8% in the test on SW480 [23]; 31% in the test on HT-29 [24].
